Tests used:
[1] = target: T1, Melatonin receptor type 1A (Homo sapiens, UniProt P48039); assay: Displacement of 2-[125I]-Iodomelatonin from human MT1 receptor transfected in CHO cell membranes after 120 mins
Procedure, shortened: (§1)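 Membranes from CHO cells stably expressing the receptor were pelleted and homogenized in Tris 5 mM/EDTA 2 mM, then held at -80 °C. Assay buffer was 50 mM Tris-HCl pH 7.4 with 5 mM MgCl2. Radioligand was 20 pM, with nonspecific binding defined by 1 μM melatonin.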

[2] = Displacement of 2-[125I]-Iodomelatonin from human MT2 receptor transfected in CHO cell membranes after 120 mins; procedure, shortened: as §1
[3] = target: T1, Melatonin receptor type 1A; assay: Intrinsic activity at human MT1 receptor transfected in CHO cell membranes after 1 hr by [35S]GTPgammaS binding assay; assay type: functional
Procedure, shortened: (§2)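 Transfected CHO membranes at 20 μg/mL were incubated in 20 mM HEPES pH 7.4 with 100 mM NaCl, 3 μM GDP, 3 mM MgCl2 and 20 μg/mL saponin. 0.2 nM [35S]GTPγS was added and incubation ran 1 h at room temperature. Nonspecific binding was defined by 10 μM GTPγS, with 1 μM melatonin as reference. Filtration was on GF/B. Curves used 7 concentrations in duplicate, giving EC50 and Emax.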

CHO = assay: (§3) Intrinsic activity at human MT2 receptor transfected in CHO cell membranes after 1 hr by [35S]GTPgammaS binding assay; procedure, shortened: as §2
[4] = as §3; procedure, shortened: as §2
Homo sapiens = organism: Homo sapiens; assay: Selectivity ratio of Ki for human MT1 receptor to Ki for human MT2 receptor

T1 sequence (P48039 whole entry): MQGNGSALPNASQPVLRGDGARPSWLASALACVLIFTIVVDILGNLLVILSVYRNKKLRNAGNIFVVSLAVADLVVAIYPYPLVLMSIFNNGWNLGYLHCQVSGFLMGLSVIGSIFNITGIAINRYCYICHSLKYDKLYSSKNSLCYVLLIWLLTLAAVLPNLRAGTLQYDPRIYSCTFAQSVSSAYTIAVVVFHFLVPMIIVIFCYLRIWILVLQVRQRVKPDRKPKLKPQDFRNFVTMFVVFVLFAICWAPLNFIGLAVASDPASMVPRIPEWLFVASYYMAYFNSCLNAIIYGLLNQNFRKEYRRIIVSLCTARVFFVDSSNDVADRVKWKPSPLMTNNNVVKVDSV

Compound | Ki [1] | Ki [2] | EC50 [3] | Emax [3] | Emax (CHO) | EC50 [4] | Ratio Ki (Homo sapiens)
CC(=O)NC[C@H]1CCc2ccccc2N1Cc1ccccc1 | 45 nM | 0.1 nM | 192 nM | 52% | 80% | 1.9 nM | –
CC(=O)NC[C@@H]1CCc2ccccc2N1Cc1ccccc1 | 122 nM | 6.2 nM | – | – | 60% | 19 nM | –
CCC(=O)NCc1ccc2c(OC)cccc2n1 | > 10000 nM | 4450 nM | – | – | – | – | –
CCC(=O)NCC1CCc2c(cccc2OC)N1 (racemic) | 57 nM | 21 nM | 906 nM | 70% | 98% | 165 nM | –
CCC(=O)NCC1CCc2ccccc2N1 (racemic) | 13 nM | 2.2 nM | 242 nM | 37% | – | 27 nM | –
CCNC(=O)NCC1CCc2c(cccc2OC)N1 (racemic) | 480 nM | 114 nM | – | – | – | – | –
CCNC(=O)NCC1CCc2ccccc2N1 (racemic) | 115 nM | 17 nM | 2420 nM | 30% | 80% | 356 nM | –
CCNC(=S)NCC1CCc2c(cccc2OC)N1 (racemic) | > 1000 nM | > 1000 nM | – | – | – | – | –
CCNC(=S)NCC1CCc2ccccc2N1 (racemic) | 305 nM | 90 nM | 2660 nM | 35% | 72% | 1430 nM | –
CCNC(=O)NCC1CCc2c(OC)cccc2N1C (racemic) | 5 nM | 1.4 nM | 160 nM | 92% | 105% | 10 nM | –
CCNC(=O)NCC1CCc2ccccc2N1C (racemic) | 5.3 nM | 3.4 nM | 110 nM | 69% | 97% | 6.2 nM | –
CCNC(=O)NCC1CCc2c(OC)cccc2N1Cc1ccccc1 (racemic) | 132 nM | 2.9 nM | 393 nM | 44% | 107% | 13 nM | –
CCC(=O)NCC1CCc2c(OC)cccc2N1Cc1ccccc1 (racemic) | 17 nM | 0.001 nM | 177 nM | 79% | 111% | 0.9 nM | > 10000
CCC(=O)NCC1CCc2cc(OC)ccc2N1Cc1ccccc1 (racemic) | 186 nM | 1.5 nM | – | – | 75% | 4.6 nM | –
CCC(=O)NCC1CCc2ccc(OC)cc2N1Cc1ccccc1 (racemic) | 214 nM | 26 nM | – | – | 42% | 25 nM | –
CCC(=O)NCC1CCc2ccccc2N1Cc1ccccc1 (racemic) | 37 nM | 0.09 nM | 36 nM | 42% | 73% | 0.4 nM | > 400
CC(=O)NCC1CCc2ccccc2N1Cc1ccccc1 (racemic) | 45 nM | 0.04 nM | 31 nM | 35% | 60% | 0.4 nM | –
O=C(NCC1CCc2ccccc2N1Cc1ccccc1)C1CC1 (racemic) | 291 nM | 0.2 nM | – | – | 38% | 0.3 nM | –
O=C(NCC1CCc2ccccc2N1Cc1ccccc1)C1CCC1 (racemic) | 633 nM | 6.2 nM | – | – | < 15% | – | –
CCC(=O)NCC1CCc2c(OC)cccc2N1C (racemic) | 0.03 nM | 0.5 nM | 1.7 nM | 112% | 122% | 0.5 nM | –
CCC(=O)NCC1CCc2ccccc2N1C (racemic) | 0.7 nM | 0.2 nM | 0.9 nM | 69% | 122% | 0.6 nM | –
CC(=O)NCC1CCc2ccccc2N1CCc1ccccc1 (racemic) | 171 nM | 3 nM | – | – | < 15% | – | –
CCCN1c2ccccc2CCC1CNC(C)=O (racemic) | 5.8 nM | 0.1 nM | 2 nM | 39% | 58% | 0.2 nM | –
CCC(=O)NCC1CCc2ccccc2N1CC(=O)NC (racemic) | > 10000 nM | 385 nM | – | – | – | – | –
CCC(=O)NCC1CCc2ccccc2N1c1ccccc1 (racemic) | 1.6 nM | 0.06 nM | 6.2 nM | 69% | 90% | 0.5 nM | –
CCNC(=S)NCC1CCc2ccccc2N1C (racemic) | 22 nM | 15 nM | 809 nM | 76% | 73% | 66 nM | –
CCC(=O)NCCC1CCc2ccccc2N1Cc1ccccc1 (racemic) | 326 nM | 1.6 nM | – | – | 59% | 4.7 nM | –

— ChEMBL document CHEMBL3611983, “Highly Potent and Selective MT2 Melatonin Receptor Full Agonists from Conformational Analysis of 1-Benzyl-2-acylaminomethyl-tetrahydroquinolines” (J Med Chem, 2015)
